ChEMBL document CHEMBL1126152, “Fluoronaphthyridines as antibacterial agents. 4. Synthesis and structure-activity relationships of 5-substituted-6-fluoro-7-(cycloalkylamino)-1,4-dihydro-4-oxo-1,8- naphthyridine-3-carboxylic acids” (J Med Chem, 1992)
Values after ≈ are worked out from the molar mass of the structure shown. Values joined by “and” are separate entries in the source; they are usually repeats but may differ in a detail not shown here. Equal entries are not always repeated.

What was measured:
[1] = tested on: Staphylococcus; assay: Compound was tested for […] against Staphylococcus aureus A 15090 after oral administration of drug in value in the parenthesis indicates 95% confidence limits; type: functional; conditions: read-out: PD50
In short: (§1)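 Mouse protection test against systemic infection. Compound was dissolved in sterile water and given orally to female OF1-strain Swiss mice weighing 18–25 g, with five mice per group.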

[2] = tested on: Streptococcus pneumoniae; assay: Antibacterial activity against Streptococcus pneumoniae; type: functional
[3] = tested on: Klebsiella pneumoniae; assay: In vitro for antibacterial activity against Klebsiella pneumoniae; type: functional
In short: (§2)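 MIC by serial 2-fold broth dilution in nutrient broth with an inoculum of 10^6 CFU/mL. Compound range was 0.0005–250 μg/mL. Plates were incubated 18 h at 37 °C. MIC was taken as the lowest concentration preventing visible growth.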

[4] = % dose recovered in mouse urine; conditions: % recovery
[5] = in vivo; conditions: mouse, plasma, T1/2
[6] = tested on: Proteus mirabilis; assay: In vitro for antibacterial activity against Proteus mirabilis; type: functional; in short: as §2
[7] = tested on: Enterococcus faecalis; assay: In vitro for antibacterial activity against Enterococcus faecalis; type: functional; in short: as §2
[8] = tested on: Morganella morganii; assay: In vitro for antibacterial activity against Morganella morganii; type: functional; in short: as §2
[9] = tested on: Staphylococcus aureus; assay: Antibacterial activity against Staphylococcus aureus; type: functional
[10] = tested on: Pseudomonas aeruginosa; assay: Compound was tested for […] against Pseudomonas aeruginosa A 9843 after oral administration of drug in mice, value in the parenthesis indicates 95% confidence limits; type: functional; conditions: read-out: PD50; in short: as §1
[11] = tested on: Serratia marcescens; assay: In vitro for antibacterial activity against Serratia marcescens; type: functional; in short: as §2
[12] = in vivo; conditions: mouse, plasma
[13] = tested on: Escherichia coli; assay: In vitro for antibacterial activity against Escherichia coli; type: functional; in short: as §2
[14] = tested on: Bacteroides fragilis; assay: In vitro for antibacterial activity against […].; type: functional; in short: as §2
[15] = tested on: Enterobacter cloacae; assay: In vitro for antibacterial activity against Enterobacter cloacae; type: functional
[16] = organism: Mus musculus; conditions: in vivo
[17] = tested on: Pseudomonas aeruginosa; assay: In vitro for antibacterial activity against Pseudomonas aeruginosa; type: functional; in short: as §2
[18] = tested on: Streptococcus pneumoniae; assay: animal or person; type: functional; conditions: in Mus musculus, po, read-out: PD50
[19] = tested on: Staphylococcus; assay: Compound was tested for […] against Staphylococcus aureus A 15090 after oral administration of drug in mice; type: functional; conditions: read-out: PD50; in short: as §1
[20] = tested on: Escherichia coli; assay: Compound was tested for […] against Escherichia coli A 15119 after oral administration of drug in mice; type: functional; conditions: read-out: PD50; in short: as §1
[21] = tested on: Pseudomonas aeruginosa; assay: animal or person; type: functional; conditions: in Mus musculus, po, read-out: PD50
[22] = organism: Mus musculus; conditions: in vivo; remark: listed apart in the source
[23] = Solubility was measured at PH - 7.2 buffer
[24] = Max plasma concentration was measured by 40 mg/kg dose of peroral administration.; type: ADME, organism-based; parameters: dose 40 mg/kg, route oral; conditions: po
In short: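 Mice were dosed orally at 40 mg/kg, and compound levels were measured in blood. Values came from duplicate or triplicate experiments and are stated as accurate to ±50%.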

[25] = Partition coefficient (logD); conditions: octanol/water
[26] = tested on: Staphylococcus aureus; assay: animal or person; type: functional; conditions: in Mus musculus, po, read-out: PD50
[27] = Lethal dose was determined in OF1-strain female Swiss mice after oral administration of the drug; conditions: mouse, in vivo
[28] = tested on: Escherichia coli; assay: Compound was tested for […] against Escherichia coli A 15119 after oral administration of drug in mice, value in the parenthesis indicates 95% confidence limits; type: functional; conditions: read-out: PD50; in short: as §1
[29] = tested on: Streptococcus pneumoniae; assay: Compound was tested for efficacy on systemic infection against Streptococcus pneumoniae A 9585 after oral administration of drug in mice, value in the parenthesis indicates 95% confidence limits
[30] = Lethal dose was determined in OF1-strain female Swiss mice after intra venous administration of the drug; conditions: mouse, in vivo, iv

SMILES | MIC [2] [mg/L] | MIC [3] [mg/L] | dose excreted [4] [%] | half-life [5] [h] | MIC [6] [mg/L] | MIC [7] [mg/L] | MIC [8] [mg/L] | MIC [9] [mg/L] | ED50 [10] [mg/kg] | MIC [11] [mg/L] | Cmax [12] [µg/mL] | MIC [13] [mg/L] | MIC [14] [mg/L] | MIC [15] [mg/L] | MIC [17] [mg/L] | ED50 [18] [mg/kg] | ED50 [21] [mg/kg] | T1/2 [22] | solubility [23] [mg/mL] | ED50 [26] [mg/kg] | also measured
Cc1c(F)c(N2CC3CC2CN3)nc2c1c(=O)c(C(=O)O)cn2C(C)(C)C (stereo unspecified) | 0.25 (≈ 0.668 µM) | 0.06 (≈ 0.16 µM) | 12 | 3.1 | 0.25 (≈ 0.668 µM) | 0.5 (≈ 1.34 µM) | 0.13 (≈ 0.347 µM) | 0.02 (≈ 0.0534 µM) | 4.1 | 0.13 (≈ 0.347 µM) | 22 | 0.03 (≈ 0.0801 µM) | 32 (≈ 85.5 µM) | 0.13 (≈ 0.347 µM) | 2 (≈ 5.34 µM) | – | – | – | – | – | ED50 [1]: 12.5 mg/kg; AUC [16]: 74 µg·h/mL
Cc1c(F)c(N2CCNCC2)nc2c1c(=O)c(C(=O)O)cn2C1CC1 | 1 (≈ 2.89 µM) | 0.02 (≈ 0.0577 µM) | 12 | – | 0.13 (≈ 0.375 µM) | 1 (≈ 2.89 µM) | 0.06 (≈ 0.173 µM) | 0.03 (≈ 0.0866 µM) | – | 0.13 (≈ 0.375 µM) | – | 0.008 (≈ 0.0231 µM) | 32 (≈ 92.4 µM) | 0.03 (≈ 0.0866 µM) | 0.5 (≈ 1.44 µM) | > 50 | 5.6 | 2.73 h and 1.23 h | – | – | ED50 [19]: 9.6 mg/kg; ED50 [20]: 1.2 mg/kg
Cc1c(F)c(N2CC[C@H](N)C2)nc2c1c(=O)c(C(=O)O)cn2C(C)(C)C | 0.25 (≈ 0.69 µM) | 0.03 (≈ 0.0828 µM) | 7 | 2.83 | 0.06 (≈ 0.166 µM) | 0.13 (≈ 0.359 µM) | 0.06 (≈ 0.166 µM) | 0.004 (≈ 0.011 µM) | – | 0.13 (≈ 0.359 µM) | 7 | 0.004 (≈ 0.011 µM) | 4 (≈ 11 µM) | 0.03 (≈ 0.0828 µM) | 1 (≈ 2.76 µM) | > 25 | 25 | – | 0.57 (≈ 1570 µM) | – | Cmax [24]: 7 µg/mL; ED50 [19]: 4.1 mg/kg; logD [25]: 1.14
Cc1c(F)c(N2CC3CC2CN3)nc2c1c(=O)c(C(=O)O)cn2-c1ccc(F)cc1F (stereo unspecified) | 0.06 (≈ 0.139 µM) | 0.06 (≈ 0.139 µM) | 11 | 2.38 | 0.06 (≈ 0.139 µM) | 0.13 (≈ 0.302 µM) | 0.13 (≈ 0.302 µM) | 0.008 (≈ 0.0186 µM) | – | 0.13 (≈ 0.302 µM) | 20 | 0.008 (≈ 0.0186 µM) | 4 (≈ 9.29 µM) | 0.03 (≈ 0.0697 µM) | 0.5 (≈ 1.16 µM) | – | 1.6 | 2.08 h | 0.05 (≈ 116 µM) | 0.7 | logD [25]: 0.59
O=C(O)c1cn(-c2ccc(F)cc2F)c2nc(N3CC4CC3CN4)c(F)cc2c1=O (stereo unspecified) | 0.25 (≈ 0.6 µM) | 0.008 (≈ 0.0192 µM) | 7 | 1.72 | 0.03 (≈ 0.0721 µM) | 0.5 (≈ 1.2 µM) | 0.06 (≈ 0.144 µM) | 0.016 (≈ 0.0384 µM) | – | 0.06 (≈ 0.144 µM) | – | 0.004 (≈ 0.00961 µM) | 1 (≈ 2.4 µM) | 0.016 (≈ 0.0384 µM) | 0.25 (≈ 0.6 µM) | – | 2.7 | 1.48 h | – | 9.5 | –
CC(C)(C)n1cc(C(=O)O)c(=O)c2cc(F)c(N3CC4CC3CN4)nc21 (stereo unspecified) | 0.13 (≈ 0.361 µM) | 0.02 (≈ 0.0555 µM) | 34 | 1.6 | 0.06 (≈ 0.166 µM) | 0.5 (≈ 1.39 µM) | 0.06 (≈ 0.166 µM) | 0.003 (≈ 0.00832 µM) | 4.7 | 0.06 (≈ 0.166 µM) | 10 | 0.008 (≈ 0.0222 µM) | 4 (≈ 11.1 µM) | 0.02 (≈ 0.0555 µM) | 0.25 (≈ 0.694 µM) | – | – | 1.58 h | 0.08 (≈ 222 µM) | 1.6 | LD50 [27]: 5000 mg/kg; ED50 [28]: 1.8 mg/kg; PD50 [29]: 29.7 mg/kg; LD50 [30]: 303 mg/kg
